According to ChEMBL document CHEMBL4190374, “Structure-Function Evaluation of Imidazopyridine Derivatives Selective for δ-Subunit-Containing γ-Aminobutyric Acid Type A (GABAA) Receptors” (J Med Chem, 2018):
Calls of active or inactive are those of the source. The rule behind the calls is not given here.

Assays:
[1] = molecular target: Gamma-aminobutyric acid receptor subunit alpha-4/beta-3 (Rattus norvegicus) (UniProt P28471+P63079); experiment: Displacement of [3H]EBOB from rat GABA-A receptor alpha4beta3 expressed in HEK293 cell membranes up to 10 uM after 90 mins by liquid scintillation counting analysis relative to control
Method in brief: (§1)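 Crude membranes from HEK 293 cells transiently Ca-phosphate-transfected with rat subunit cDNAs, harvested at 48 h. Membranes (150-200 µg protein) incubated with 3 nM [3H]EBOB in 50 mM Tris/citrate pH 7.3 plus 0.2 M NaCl. Compound up to 10 µM, final DMSO 0.1%, no GABA, 90 min at 21 °C. Bound radioligand collected by GF/C filtration and counted by scintillation.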

[2] = molecular target: Gamma-aminobutyric acid receptor subunit alpha-6/beta-2/delta (Rattus norvegicus) (UniProt P18506+P30191+P63138); experiment: Displacement of [3H]EBOB from rat GABA-A receptor alpha6beta2delta expressed in HEK293 cell membranes up to 10 uM after 90 mins by liquid scintillation counting analysis relative to control; method in brief: as §1
[3] = molecular target: Gamma-aminobutyric acid receptor subunit alpha-6/beta-3 (Rattus norvegicus, UniProt P30191+P63079); experiment: (§2) Displacement of [3H]EBOB from rat GABA-A receptor alpha6beta3 expressed in HEK293 cell membranes after 90 mins in presence of GABA by liquid scintillation counting analysis
Chain of Gamma-aminobutyric acid receptor subunit alpha-6/beta-3 (P30191 whole entry): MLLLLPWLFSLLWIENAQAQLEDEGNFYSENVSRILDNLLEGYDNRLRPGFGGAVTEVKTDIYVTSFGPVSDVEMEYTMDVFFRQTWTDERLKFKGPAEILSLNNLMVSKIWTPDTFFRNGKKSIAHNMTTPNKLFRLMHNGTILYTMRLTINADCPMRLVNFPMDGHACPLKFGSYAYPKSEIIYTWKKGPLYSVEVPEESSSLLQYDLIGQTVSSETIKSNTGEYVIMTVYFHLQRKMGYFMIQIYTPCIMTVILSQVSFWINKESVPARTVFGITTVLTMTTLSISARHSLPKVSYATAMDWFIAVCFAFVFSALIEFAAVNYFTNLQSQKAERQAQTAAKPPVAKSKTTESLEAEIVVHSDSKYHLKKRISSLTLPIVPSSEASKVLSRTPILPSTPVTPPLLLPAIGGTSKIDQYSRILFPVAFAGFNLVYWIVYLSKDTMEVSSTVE
Chain of Gamma-aminobutyric acid receptor subunit alpha-6/beta-3 (P63079 whole entry): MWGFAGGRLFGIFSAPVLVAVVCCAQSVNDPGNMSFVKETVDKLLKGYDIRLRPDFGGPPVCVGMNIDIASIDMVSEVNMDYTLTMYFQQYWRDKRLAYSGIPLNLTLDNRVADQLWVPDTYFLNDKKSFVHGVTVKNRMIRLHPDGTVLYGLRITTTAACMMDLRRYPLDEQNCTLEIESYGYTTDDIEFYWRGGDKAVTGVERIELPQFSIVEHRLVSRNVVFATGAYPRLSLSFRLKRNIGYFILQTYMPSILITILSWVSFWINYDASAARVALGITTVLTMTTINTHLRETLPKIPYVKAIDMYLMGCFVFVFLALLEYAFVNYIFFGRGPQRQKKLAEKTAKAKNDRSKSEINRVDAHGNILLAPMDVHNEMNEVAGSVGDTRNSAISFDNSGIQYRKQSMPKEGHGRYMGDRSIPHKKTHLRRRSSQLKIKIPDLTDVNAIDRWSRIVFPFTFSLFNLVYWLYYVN

[4] = molecular target: T1, Gamma-aminobutyric acid receptor subunit alpha-6/beta-3 (Rattus norvegicus) (UniProt P30191+P63079); experiment: as §2
[5] = molecular target: T2, Gamma-aminobutyric acid receptor subunit alpha-6/beta-3/gamma-2 (Rattus norvegicus) (UniProt P18508+P30191+P63079); experiment: Displacement of [3H]EBOB from rat GABA-A receptor alpha6beta3gamma2 expressed in HEK293 cell membranes at 10 uM after 90 mins by liquid scintillation counting analysis relative to control; method in brief: as §1
[6] = species: Rattus norvegicus; experiment: Selectivity ratio of IC50 for rat GABA-A receptor alpha6beta3delta expressed in HEK293 cells to IC50 for rat GABA-A receptor alpha6beta2delta expressed in HEK293 cells; format: cell-based
[7] = molecular target: Gamma-aminobutyric acid receptor subunit alpha-6/beta-2 (Rattus norvegicus, UniProt P30191+P63138); experiment: Displacement of [3H]EBOB from rat GABA-A receptor alpha6beta2 expressed in HEK293 cell membranes after 90 mins by liquid scintillation counting analysis; method in brief: as §1
Chain of Gamma-aminobutyric acid receptor subunit alpha-6/beta-2 (P30191 whole entry): as the sequence (P30191 whole entry) above
Chain of Gamma-aminobutyric acid receptor subunit alpha-6/beta-2 (P63138 whole entry): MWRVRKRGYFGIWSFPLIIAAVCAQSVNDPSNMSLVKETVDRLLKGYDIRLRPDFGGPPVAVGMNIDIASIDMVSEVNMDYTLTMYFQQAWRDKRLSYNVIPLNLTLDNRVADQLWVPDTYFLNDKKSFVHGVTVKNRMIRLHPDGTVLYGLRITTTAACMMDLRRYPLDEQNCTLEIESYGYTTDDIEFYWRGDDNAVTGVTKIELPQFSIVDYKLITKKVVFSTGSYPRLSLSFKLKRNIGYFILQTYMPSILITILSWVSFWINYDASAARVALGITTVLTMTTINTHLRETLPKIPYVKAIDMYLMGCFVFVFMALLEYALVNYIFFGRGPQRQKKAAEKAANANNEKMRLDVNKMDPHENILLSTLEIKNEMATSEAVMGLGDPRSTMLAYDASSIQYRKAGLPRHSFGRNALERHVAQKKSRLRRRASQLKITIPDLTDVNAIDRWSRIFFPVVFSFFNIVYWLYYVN

[8] = molecular target: T2, Gamma-aminobutyric acid receptor subunit alpha-6/beta-3/gamma-2 (Rattus norvegicus); experiment: (§3) Displacement of [3H]EBOB from rat GABA-A receptor alpha6beta3gamma2 expressed in HEK293 cell membranes after 90 mins in presence of GABA by liquid scintillation counting analysis
[9] = molecular target: Gamma-aminobutyric acid receptor subunit alpha-6/beta-3/gamma-2 (Rattus norvegicus, UniProt P18508+P30191+P63079); experiment: as §3
Chain of Gamma-aminobutyric acid receptor subunit alpha-6/beta-3/gamma-2 (P18508 whole entry): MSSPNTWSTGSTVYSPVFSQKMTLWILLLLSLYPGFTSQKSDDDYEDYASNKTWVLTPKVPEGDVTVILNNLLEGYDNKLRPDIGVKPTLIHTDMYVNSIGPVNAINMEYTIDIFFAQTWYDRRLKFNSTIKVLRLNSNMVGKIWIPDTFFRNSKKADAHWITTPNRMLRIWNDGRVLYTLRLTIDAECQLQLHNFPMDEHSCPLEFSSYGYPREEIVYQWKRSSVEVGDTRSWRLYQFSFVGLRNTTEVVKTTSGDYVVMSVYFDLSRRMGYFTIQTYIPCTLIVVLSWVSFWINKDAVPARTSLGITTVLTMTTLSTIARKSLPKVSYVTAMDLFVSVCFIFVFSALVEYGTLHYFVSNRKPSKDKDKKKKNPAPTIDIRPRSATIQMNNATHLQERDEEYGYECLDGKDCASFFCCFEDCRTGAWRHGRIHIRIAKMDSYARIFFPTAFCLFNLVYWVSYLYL
Chain of Gamma-aminobutyric acid receptor subunit alpha-6/beta-3/gamma-2 (P30191 whole entry): as the sequence (P30191 whole entry) above
Chain of Gamma-aminobutyric acid receptor subunit alpha-6/beta-3/gamma-2 (P63079 whole entry): as the sequence (P63079 whole entry) above

[10] = molecular target: Gamma-aminobutyric acid receptor subunit alpha-1/beta-3/gamma-2 (Rattus norvegicus) (UniProt P18508+P62813+P63079); experiment: Displacement of [3H]EBOB from rat GABA-A receptor alpha1beta3gamma2 expressed in HEK293 cell membranes at 10 uM after 90 mins by liquid scintillation counting analysis relative to control; method in brief: as §1
[11] = molecular target: GABA A receptor alpha-6/beta-2/gamma-2 (Rattus norvegicus) (UniProt P18508+P30191+P63138); experiment: Displacement of [3H]EBOB from rat GABA-A receptor alpha6beta2gamma2 expressed in HEK293 cell membranes at 10 uM after 90 mins by liquid scintillation counting analysis relative to control; method in brief: as §1
[12] = molecular target: Gamma-aminobutyric acid receptor subunit alpha-6/beta-2/delta (Rattus norvegicus, UniProt P18506+P30191+P63138); experiment: Displacement of [3H]EBOB from rat GABA-A receptor alpha6beta2delta expressed in HEK293 cell membranes after 90 mins by liquid scintillation counting analysis; method in brief: as §1
Chain of Gamma-aminobutyric acid receptor subunit alpha-6/beta-2/delta (P18506 whole entry): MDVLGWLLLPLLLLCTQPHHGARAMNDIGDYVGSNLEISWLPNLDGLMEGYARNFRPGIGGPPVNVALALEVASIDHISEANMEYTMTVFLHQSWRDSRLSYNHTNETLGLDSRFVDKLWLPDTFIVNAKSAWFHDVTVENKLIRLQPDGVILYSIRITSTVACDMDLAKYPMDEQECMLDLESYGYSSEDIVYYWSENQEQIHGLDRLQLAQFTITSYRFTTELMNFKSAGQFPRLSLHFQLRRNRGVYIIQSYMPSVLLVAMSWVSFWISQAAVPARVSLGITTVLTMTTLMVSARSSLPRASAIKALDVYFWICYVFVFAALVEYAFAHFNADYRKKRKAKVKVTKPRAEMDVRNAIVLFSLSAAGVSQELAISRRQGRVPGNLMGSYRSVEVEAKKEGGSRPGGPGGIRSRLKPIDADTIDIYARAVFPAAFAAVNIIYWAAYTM
Chain of Gamma-aminobutyric acid receptor subunit alpha-6/beta-2/delta (P30191 whole entry): as the sequence (P30191 whole entry) above
Chain of Gamma-aminobutyric acid receptor subunit alpha-6/beta-2/delta (P63138 whole entry): as the sequence (P63138 whole entry) above

[13] = molecular target: Gamma-aminobutyric acid receptor subunit alpha-4/beta-3/gamma-2 (Rattus norvegicus) (UniProt P18508+P28471+P63079); experiment: Displacement of [3H]EBOB from rat GABA-A receptor alpha4beta3gamma2 expressed in HEK293 cell membranes up to 10 uM after 90 mins by liquid scintillation counting analysis relative to control; method in brief: as §1
[14] = molecular target: T3, Gamma-aminobutyric acid receptor subunit alpha-6/beta-3/delta (Rattus norvegicus, UniProt P18506+P30191+P63079); experiment: Displacement of [3H]EBOB from rat GABA-A receptor alpha6beta3delta expressed in HEK293 cell membranes after 90 mins by liquid scintillation counting analysis; method in brief: as §1
T3 sequence (P18506 whole entry): as the sequence (P18506 whole entry) above
T3 sequence (P30191 whole entry): as the sequence (P30191 whole entry) above
T3 sequence (P63079 whole entry): as the sequence (P63079 whole entry) above

[15] = molecular target: T4, Gamma-aminobutyric acid receptor subunit alpha-6/beta-3/delta (Rattus norvegicus) (UniProt P18506+P30191+P63079); experiment: (§4) Displacement of [3H]EBOB from rat GABA-A receptor alpha6beta3delta expressed in HEK293 cell membranes after 90 mins in presence of GABA by liquid scintillation counting analysis
[16] = molecular target: T3, Gamma-aminobutyric acid receptor subunit alpha-6/beta-3/delta; experiment: as §4
[17] = molecular target: T1, Gamma-aminobutyric acid receptor subunit alpha-6/beta-3 (Rattus norvegicus); experiment: Displacement of [3H]EBOB from rat GABA-A receptor alpha6beta3 expressed in HEK293 cell membranes at 10 uM after 90 mins by liquid scintillation counting analysis relative to control; method in brief: as §1
[18] = molecular target: T4, Gamma-aminobutyric acid receptor subunit alpha-6/beta-3/delta (Rattus norvegicus); experiment: Displacement of [3H]EBOB from rat GABA-A receptor alpha6beta3delta expressed in HEK293 cell membranes up to 10 uM after 90 mins by liquid scintillation counting analysis relative to control; method in brief: as §1
[19] = molecular target: Gamma-aminobutyric acid receptor subunit alpha-6/beta-2 (Rattus norvegicus) (UniProt P30191+P63138); experiment: Displacement of [3H]EBOB from rat GABA-A receptor alpha6beta2 expressed in HEK293 cell membranes up to 10 uM after 90 mins by liquid scintillation counting analysis relative to control; method in brief: as §1
[20] = molecular target: Gamma-aminobutyric acid receptor subunit alpha-1/beta-3/delta (Rattus norvegicus) (UniProt P18506+P62813+P63079); experiment: Displacement of [3H]EBOB from rat GABA-A receptor alpha1beta3delta expressed in HEK293 cell membranes at 10 uM after 90 mins by liquid scintillation counting analysis relative to control; method in brief: as §1
[21] = molecular target: Gamma-aminobutyric acid receptor subunit alpha-4/beta-3/delta (Rattus norvegicus) (UniProt P18506+P28471+P63079); experiment: Displacement of [3H]EBOB from rat GABA-A receptor alpha4beta3delta expressed in HEK293 cell membranes up to 10 uM after 90 mins by liquid scintillation counting analysis relative to control; method in brief: as §1
[22] = molecular target: Gamma-aminobutyric acid receptor subunit alpha-1/beta-3 (Rattus norvegicus) (UniProt P62813+P63079); experiment: Displacement of [3H]EBOB from rat GABA-A receptor alpha1beta3 expressed in HEK293 cell membranes at 10 uM after 90 mins by liquid scintillation counting analysis relative to control; method in brief: as §1
[23] = molecular target: T4, Gamma-aminobutyric acid receptor subunit alpha-6/beta-3/delta (Rattus norvegicus); experiment: Displacement of [3H]EBOB from rat GABA-A receptor alpha6beta3delta expressed in HEK293 cell membranes at 10 uM after 90 mins by liquid scintillation counting analysis relative to control; method in brief: as §1

Structure (SMILES): O=C(Nc1c(-c2cccs2)nc2c(Br)cc(Br)cn12)c1ccc(OCCCCF)cc1
- inhibition [1]: inactive
- Imax [2]: 55%
- IC50 [3]: 1290 nM
- Imax [4]: 57%
- inhibition [5]: inactive
- Ratio IC50 [6]: 3
- IC50 [7]: 740 nM
- Imax [8]: 44%
- IC50 [9]: 1280 nM
- inhibition [10]: inactive
- inhibition [11]: inactive
- IC50 [12]: 270 nM
- inhibition [13]: inactive
- IC50 [14]: 760 nM
- Imax [15]: 55%
- IC50 [16]: 490 nM
- Imax [17]: 11%
- Imax [18]: 53%
- Imax [19]: 33%
- inhibition [20]: inactive
- inhibition [21]: inactive
- inhibition [22]: inactive

Structure (SMILES): O=C(Nc1c(-c2cccs2)nc2ccccn12)c1ccc(OCc2ccccc2)cc1
- Imax [23]: 54%
- inhibition [5]: inactive
- inhibition [17]: inactive
